These results are taken from ChEMBL document CHEMBL5038599, “Identification of Thiazoyl Guanidine Derivatives as Novel Antifungal Agents Inhibiting Ergosterol Biosynthesis for Treatment of Invasive Fungal Infections” (J Med Chem, 2021).

≈ marks a conversion by molar mass, not a printed value.

A word on the MIC: it is the lowest concentration that inhibits growth of the organism. Broadly, the MIC50 is the lowest concentration that inhibits either 50% of growth or 50% of the strains tested, depending on the study.

The nature of series [1]: Metabolic stability in human liver microsomes assessed as parent compound remaining at 0.5 uM incubated for 30 mins by LC/MS/MS analysis. The format is ADME, Microsome. The conditions noted are these: read-out: Stability. In short, it runs like this:
(§1)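 Compound at 0.5 μM was incubated with liver microsomes at 0.5 mg protein/mL at 37 °C. Buffer was 50 mM Tris-HCl pH 7.4 with 150 mM KCl, 10 mM MgCl2 and 1 mM NADPH. Reactions were stopped at 0 and 30 min with MeCN/MeOH 1:1. Percent remaining was taken from LC/MS/MS peak area ratio, in duplicate.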

Series [2] is described as follows: Metabolic stability in rat liver microsomes assessed as parent compound remaining at 0.5 uM incubated for 30 mins by LC/MS/MS analysis. The format is ADME, Microsome. The following applies: read-out: Stability. The essentials: as §1
A general note: Liver microsomes are vesicles of endoplasmic reticulum, rich in cytochrome P450 enzymes.

Series [3] concerns Aspergillus fumigatus. Briefly: Antifungal activity against Aspergillus fumigatus ATCC 204305 assessed as inhibition of fungal growth incubated for 48 hrs by broth microdilution method. The following applies: ATCC 204305, 48 h. (Dilution methods test growth across graded concentrations, often in twofold steps.)
Series [4] concerns Aspergillus fumigatus. The series can be described thus: Antifungal activity against Aspergillus fumigatus ATCC 204305 assessed as inhibition of fungal growth incubated for 48 hrs in presence of 50% heat-inactivated bovine serum by broth microdilution method. The conditions noted are these: ATCC 204305, 48 h, in the assay text read “incubated for 48 hrs” for “incubated for 24 hrs”. The series is classed as functional. In short, it runs like this:
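Broth microdilution per CLSI M38-A2 with modifications. Conidia at about 1 × 10⁴ CFU/mL were grown for 48 h at 35 °C in YNB with 2% glucose and complete amino-acid mix, buffered to pH 7.0 with 50 mM MOPS. Medium was with or without 50% heat-inactivated bovine serum. MIC was the lowest concentration giving no visible growth.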

For series [5], the system named is Aspergillus fumigatus. The series can be described thus: Antifungal activity against Aspergillus fumigatus ATCC 204305 assessed as inhibition of fungal growth […] by broth microdilution method. The series is classed as functional.
Series [6] deals with Candida albicans. The series can be described thus: Antifungal activity against Candida albicans ATCC 90028 assessed as inhibition of fungal growth incubated for 24 hrs by broth microdilution method. The format is functional. In short, it runs like this:
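Yeast cells were adjusted to about 2 × 10³ CFU/mL and broth microdilution was run for 24 h at 35 °C. Medium was YNB with 2% glucose and complete amino-acid mix, buffered to pH 7.0 with 50 mM MOPS. MIC was the lowest concentration giving >50% growth reduction versus untreated control, read by optical density at 600 nm.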

For the molecule `CS(=O)(=O)c1cccc(-c2nc(-c3csc(N=C4NCCCN4)n3)cs2)c1`, the remaining at 0.5 h, 0.5 µM in series [1] was 85%; in series [2], 47%. The MIC in series [3] was 4 µg/mL (≈ 9.53 µM). Besides, in series [4], the MIC50 was 16 µg/mL.
Consider `Cc1ccc(Oc2ccccc2-c2csc(/N=C3\NCCCN3C)n2)c(C)c1`, for which the MIC50 in series [5] is above 16 µg/mL; in series [6], 8 µg/mL (≈ 20.4 µM).
The like results for `Cc1ccc(Oc2ccccc2-c2csc(N=C3NCCCCN3)n2)c(C)c1` were, in that order, above 16 µg/mL and 1 µg/mL (≈ 2.55 µM).
The matching figures for `Cc1ccc(Oc2ccccc2-c2csc(N=C3NCCN3)n2)c(C)c1`: above 16 µg/mL and 0.5 µg/mL (≈ 1.37 µM).
`O=C(O)c1ccc(-c2nc(-c3csc(N=C4NCCCN4)n3)cs2)cc1`: in series [3], the minimum inhibitory concentration (MIC) is above 16 µg/mL.
Regarding `Cc1ccc(Oc2ccccc2-c2cnc(N=C3NCCCN3)s2)c(C)c1`, the MIC50 in series [5] and in series [6] was above 16 µg/mL in each case.
As for `c1ccc(-c2nc(-c3csc(N=C4NCCCN4)n3)co2)cc1`, the MIC50 in series [5] was found to be 16 µg/mL (≈ 49.2 µM); in series [6] it was 0.063 µg/mL (≈ 0.194 µM).
In the case of `c1ccc(-c2nc(-c3csc(N=C4NCCCN4)n3)cs2)nc1`, the MIC in series [3] was 16 µg/mL (≈ 46.7 µM).
For `Cc1ccc(Oc2ccccc2-c2csc(Nc3ccccn3)n2)c(C)c1`, the MIC50 in series [5] and in series [6] was above 16 µg/mL each time.
With `Oc1ccc(-c2nc(-c3csc(N=C4NCCCN4)n3)cs2)cc1`, the values for the remaining at 0.5 h, 0.5 µM in series [1] and in series [2] were 86% and 53%, respectively. Besides, the MIC in series [3] is 2 µg/mL (≈ 5.59 µM). Further, the MIC50 in series [4] was above 16 µg/mL.
The matching figures for `c1cncc(-c2nc(-c3csc(N=C4NCCCN4)n3)cs2)c1`: 78%, 19%, 0.5 µg/mL (≈ 1.46 µM) and 2 µg/mL.
Consider `CNC(=Nc1nc(-c2ccccc2Oc2ccc(C)cc2C)cs1)NC`, for which the MIC50 in series [5] and in series [6] was above 16 µg/mL each time.
For the molecule `c1cc(-c2nc(-c3csc(N=C4NCCCN4)n3)cs2)ccn1`, the figures for the remaining at 0.5 h, 0.5 µM in series [1] and in series [2] were 58% and 9%, respectively. Moreover, in series [3], the MIC came to 0.5 µg/mL (≈ 1.46 µM). For the same molecule, the MIC50 in series [4] was 4 µg/mL.
As for `Oc1cccc(-c2nc(-c3csc(N=C4NCCCN4)n3)cs2)c1`, the results for the remaining at 0.5 h, 0.5 µM in series [1] and in series [2] were 77% and 35%, respectively. For the same molecule, in series [3], the MIC came out at 4 µg/mL (≈ 11.2 µM).
On to `c1ccc(-c2cc(-c3csc(N=C4NCCCN4)n3)cs2)cc1`, for which the remaining at 0.5 h, 0.5 µM in series [1] is 70%; in series [2], 30%. Besides, the values for the MIC50 in series [5] and in series [6] were 4 µg/mL (≈ 11.7 µM) and 0.063 µg/mL (≈ 0.185 µM), respectively.
For `Cc1ccc(Oc2ccccc2-c2csc(N(C)C)n2)c(C)c1`, the MIC50 in series [5] and in series [6] was above 16 µg/mL in each case.
Take `Cc1ccc(Oc2ccccc2-c2csc(Nc3ncccn3)n2)c(C)c1`: the MIC50 in series [5] and in series [6] was above 16 µg/mL throughout.
Regarding `Cc1ccc(Oc2ccccc2-c2nsc(N=C3NCCCN3)n2)c(C)c1`, the MIC50 in series [5] and in series [6] was above 16 µg/mL throughout.
Turning to `Oc1ccccc1-c1nc(-c2csc(N=C3NCCCN3)n2)cs1`, the remaining at 0.5 h, 0.5 µM in series [1] came out at 30%; in series [2], 38%. Further, the MIC in series [3] worked out at 0.5 µg/mL (≈ 1.4 µM). Besides, the MIC50 in series [4] came to 8 µg/mL.
Regarding `c1ccc(-c2cccc(-c3csc(N=C4NCCCN4)n3)c2)cc1`, the MIC50 in series [5] is 1 µg/mL (≈ 2.99 µM); in series [6], below 0.063 µg/mL.
Regarding `c1ccc(-n2ccc(-c3csc(N=C4NCCCN4)n3)n2)cc1`, the remaining at 0.5 h, 0.5 µM was 38% in series [1] and 1.6% in series [2]. In addition, the values for the MIC50 in series [5] and in series [6] were above 16 µg/mL and 0.5 µg/mL (≈ 1.54 µM), respectively.
With `Cc1ccc(Oc2ccccc2-c2cccc(N=C3NCCCN3)n2)c(C)c1`, the results for the MIC50 in series [5] and in series [6] were 4 µg/mL (≈ 10.7 µM) and 0.5 µg/mL (≈ 1.34 µM), respectively.
The like results for `Cc1ccc(Oc2ccccc2-c2csc(N)n2)c(C)c1` were, in that order, above 16 µg/mL and 4 µg/mL (≈ 13.5 µM).
